Compound activity as filed in PubChem.
Only a selection was taken, and hits are over-represented in it overall.
A1 apoptosis 2 – A1 inhibition read as caspase activation; caspase activation, % (no concentration beside the values); MEF A1-2A-BIM cells, caspase-Glo luminescence, 3 h; percent of clofoctol response, DMSO zero; 24,000 tested, under 10 active; in the data active = caspase activation above about 5.9%
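Evaluation: Caspase-3/7 activity from luminescence increase | Assay system: A1-2A-BIM mouse embryonic fibroblasts | Quantity: 2500 MEF cells/well | Medium: RPMI-1640 plus 10% FBS | Detection: Caspase-Glo 3/7 luminescence, 1 h at room temperature | Dosing: 50 nL compound per well, pinned | Timing: Cells settled overnight, compound exposure 3 h at 37 °C, 5% CO2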
INS-1E ATP HTS – rescue of cytokine-induced death in INS-1E beta cells. INS-1E cytokine-induced death, ATP luminescence, 48 h; normalised: neutral wells 0, positive control 100. protection from cytokine-induced ATP loss, % at 10 µM. hit rate 0.1% among 20,000;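 active = mean replicate protection from cytokine-induced ATP loss at least 50% and at least 75% of replicates each reaching 50%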
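Material: INS-1E rat cells; Quantity: 8000 cells/well; Buffer or medium: phenol-red-free RPMI with 5% fetal bovine serum; Probe or stimulus: cytokine cocktail of IFN-γ, TNF-α and IL-1β; Compound dosing: single test concentration per compound, delivered by pin transfer; Incubation: 48 h co-treatment, 10 min post-lysis read; Signal: CellTiter-Glo luminescence.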
T cruzi intra – inhibitors of intracellular Trypanosoma cruzi; intracellular Trypanosoma cruzi in host cells, plate reader; activity score (inhibition), % at 5.01 µM; hit rate 4.9% among 22,000; AID 651903; in the data active = activity score above about 55%;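 also: parasites and compound incubated about four days before reading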
Each line names hits and unclear results; the compound was inactive in the other large screens.

C[C@H](CO)N1C[C@H](C)[C@H](CN(C)Cc2ccc(C(F)(F)F)cc2)Oc2ccc(NC(=O)Nc3ccc(F)cc3)cc2CC1=O	T cruzi intra 78 (no result: A1 apoptosis 2)
C[C@@H]1CCCCO[C@H](CN(C)Cc2ccc(Cl)c(Cl)c2)[C@H](C)CN([C@@H](C)CO)C(=O)c2cc(NC(=O)Nc3ccc4c(c3)OCO4)ccc2O1	none (no result: INS-1E ATP HTS, T cruzi intra)
Cc1ccccc1/C=N/NC(=O)CCCCC(=O)NO	INS-1E ATP HTS 67.1 (no result: A1 apoptosis 2)
C[C@@H]1CN([C@@H](C)CO)C(=O)c2cc(NS(=O)(=O)c3cn(C)cn3)ccc2O[C@H]1CN(C)S(C)(=O)=O	none (no result: INS-1E ATP HTS)
Cc1noc(C)c1S(=O)(=O)Nc1ccc2c(c1)C(=O)N([C@H](C)CO)C[C@@H](C)[C@H](CN(C)C(=O)Nc1ccc(C(F)(F)F)cc1)OCCCC[C@@H](C)O2	none (no result: INS-1E ATP HTS, T cruzi intra)
C[C@@H]1CN([C@H](C)CO)C(=O)Cc2cc(NC(=O)Nc3ccc4c(c3)OCO4)ccc2O[C@@H]1CN(C)Cc1ccc(Cl)c(Cl)c1	T cruzi intra 74
C[C@H](CO)N1C[C@H](C)[C@@H](CN(C)S(C)(=O)=O)Oc2ccc(NC(=O)Cc3cn(C)c4ccccc34)cc2C1=O	none (no result: A1 apoptosis 2)
COc1ccc(S(=O)(=O)N(C)C[C@@H]2Oc3ccc(NS(=O)(=O)c4ccc(Cl)cc4)cc3CC(=O)N([C@@H](C)CO)C[C@@H]2C)cc1	none
CCN(CC)c1ccc(/C=N/NC(=O)CCCCCCC(=O)Nc2ccccc2O)c(O)c1	T cruzi intra 66.4
C[C@@H]1CCCCO[C@@H](CN(C)C(=O)Nc2ccc(F)cc2)[C@@H](C)CN([C@H](C)CO)C(=O)c2cc(NC(=O)Nc3ccc(C(F)(F)F)cc3)ccc2O1	T cruzi intra 64 (no result: A1 apoptosis 2)
C[C@H](CO)N1C[C@H](C)[C@H](CN(C)Cc2ccc3c(c2)OCO3)Oc2ccc(NC(=O)CCCCCC(=O)Nc3ccccc3N)cc2C1=O	none
COc1ccc(S(=O)(=O)N(C)C[C@H]2Oc3c(NC(=O)c4cc(C)nn4C)cccc3C(=O)N([C@H](C)CO)C[C@H]2C)cc1	none
C[C@H]1CN([C@@H](C)CO)C(=O)c2cccc(NC(=O)c3ccncc3)c2O[C@@H]1CN(C)Cc1ccc2c(c1)OCO2	T cruzi intra 78
COc1ccc(NC(=O)N(C)C[C@H]2Oc3c(NS(=O)(=O)c4ccc(F)cc4)cccc3C(=O)N([C@@H](C)CO)C[C@H]2C)cc1	T cruzi intra 64
C[C@@H]1CN([C@H](C)CO)C(=O)Cc2cc(NC(=O)Nc3ccc4c(c3)OCO4)ccc2O[C@H]1CN(C)Cc1ccc(Cl)c(Cl)c1	T cruzi intra 68 (no result: A1 apoptosis 2)
C[C@@H]1CN([C@@H](C)CO)C(=O)c2cc(NS(=O)(=O)c3ccccc3)ccc2O[C@@H](C)CCCCO[C@@H]1CN(C)C(=O)Nc1cccc2ccccc12	none (no result: INS-1E ATP HTS, T cruzi intra)
C[C@H](CO)N1C[C@H](C)[C@@H](CN(C)C)Oc2ccc(NS(=O)(=O)c3cn(C)cn3)cc2CC1=O	none (no result: INS-1E ATP HTS, T cruzi intra)
COc1ccc(S(=O)(=O)N(C)C[C@@H]2OCCCC[C@@H](C)Oc3ccc(NC(=O)NC(C)C)cc3C(=O)N([C@@H](C)CO)C[C@H]2C)cc1	none (no result: INS-1E ATP HTS, T cruzi intra)
C[C@H]1CN([C@@H](C)CO)C(=O)c2cc(NC(=O)Nc3ccc(C(F)(F)F)cc3)ccc2O[C@@H]1CN(C)C(=O)Nc1ccc(F)cc1	none
COc1ccc(NC(=O)Nc2cccc3c2O[C@H](CN(C)S(=O)(=O)c2ccc(Cl)cc2)[C@H](C)CN([C@H](C)CO)C3=O)cc1	none
C[C@H](CO)N1C[C@H](C)[C@H](CN(C)CC2CC2)Oc2c(NC(=O)c3ccncc3)cccc2C1=O	none
Cc1noc(C)c1NC(=O)N(C)C[C@@H]1Oc2c(NS(=O)(=O)c3ccc(Cl)cc3)cccc2C(=O)N([C@H](C)CO)C[C@@H]1C	none
Cc1noc(C)c1S(=O)(=O)Nc1ccc2c(c1)C(=O)N([C@@H](C)CO)C[C@H](C)[C@@H](CN(C)S(=O)(=O)c1ccc(Cl)cc1)O2	none
C[C@@H]1CN([C@@H](C)CO)C(=O)c2cc(NC(=O)Nc3ccc(C(F)(F)F)cc3)ccc2O[C@@H](C)CCCCO[C@@H]1CN(C)C(=O)C1CCCCC1	none (no result: INS-1E ATP HTS, T cruzi intra)
C[C@@H]1CN([C@H](C)CO)C(=O)c2cc(NC(=O)CCC(F)(F)F)ccc2O[C@@H](C)CCCCO[C@@H]1CN(C)C(=O)c1ccncc1	none (no result: INS-1E ATP HTS, T cruzi intra)
C[C@@H]1CN([C@H](C)CO)C(=O)Cc2cc(NC(=O)Nc3cccc4ccccc34)ccc2O[C@@H]1CN(C)C(=O)Nc1ccc(F)cc1	none
C[C@@H]1CN([C@H](C)CO)C(=O)c2cc(NC(=O)c3ccncc3)ccc2O[C@@H](C)CCCCO[C@H]1CN(C)S(=O)(=O)c1ccc(F)cc1	none (no result: INS-1E ATP HTS, T cruzi intra)
Cc1noc(C)c1S(=O)(=O)Nc1ccc2c(c1)C(=O)N([C@H](C)CO)C[C@@H](C)[C@H](CN(C)Cc1ccc(C(=O)Nc3ccccc3N)cc1)O2	none
C[C@H](CO)N1C[C@H](C)[C@H](CN(C)Cc2ccncc2)Oc2ccc(NC(=O)Nc3ccc(C(F)(F)F)cc3)cc2CC1=O	T cruzi intra 61.0
COC(=O)CCCCCCC(=O)NOCc1ccccc1	none (no result: INS-1E ATP HTS, T cruzi intra)
C[C@H](CO)N1C[C@H](C)[C@H](CN(C)S(=O)(=O)c2cn(C)cn2)Oc2c(NS(=O)(=O)c3ccc(Cl)cc3)cccc2C1=O	none
C[C@@H]1CN([C@@H](C)CO)C(=O)Cc2cc(NC(=O)Nc3cccc4ccccc34)ccc2O[C@@H]1CN(C)S(=O)(=O)c1cccs1	none
C[C@@H]1CN([C@@H](C)CO)C(=O)c2cccc(NC(=O)c3nc4ccccc4s3)c2O[C@H]1CN(C)C(=O)Nc1ccc(C(F)(F)F)cc1	T cruzi intra 83.9
Cc1ccc(S(=O)(=O)N(C)C[C@H]2Oc3ccc(NS(=O)(=O)c4cccs4)cc3CC(=O)N([C@H](C)CO)C[C@H]2C)cc1	T cruzi intra 72
C[C@H]1CN([C@@H](C)CO)C(=O)Cc2cc(NC(=O)Cc3cn(C)c4ccccc34)ccc2O[C@@H]1CN(C)S(C)(=O)=O	none
C[C@H]1CN([C@@H](C)CO)C(=O)c2cccc(NC(=O)Nc3ccc(C(F)(F)F)cc3)c2O[C@@H]1CN(C)C(=O)Nc1ccc(C(F)(F)F)cc1	none
COc1ccc(NC(=O)N(C)C[C@@H]2Oc3c(NC(=O)NC(C)C)cccc3C(=O)N([C@H](C)CO)C[C@H]2C)cc1	none (no result: A1 apoptosis 2)
O=C(CCCCCCC(=O)Nc1ccccc1O)N/N=C/c1ccccc1O	none
C[C@H](CO)N1C[C@H](C)[C@H](CN(C)Cc2ccc3c(c2)OCO3)Oc2ccc(NC(=O)Nc3ccc4c(c3)OCO4)cc2CC1=O	none
